≈ marks a conversion by molar mass, not a printed value. Blank lines part the entries; values can stand above or below the molecule they belong to.
Tests used:
[1] = biological target: T1, Cytochrome P450 1A2 (Homo sapiens, UniProt P05177); test: (§1) Inhibition of CYP1A2; assay type: ADME
T1 sequence (P05177 whole entry): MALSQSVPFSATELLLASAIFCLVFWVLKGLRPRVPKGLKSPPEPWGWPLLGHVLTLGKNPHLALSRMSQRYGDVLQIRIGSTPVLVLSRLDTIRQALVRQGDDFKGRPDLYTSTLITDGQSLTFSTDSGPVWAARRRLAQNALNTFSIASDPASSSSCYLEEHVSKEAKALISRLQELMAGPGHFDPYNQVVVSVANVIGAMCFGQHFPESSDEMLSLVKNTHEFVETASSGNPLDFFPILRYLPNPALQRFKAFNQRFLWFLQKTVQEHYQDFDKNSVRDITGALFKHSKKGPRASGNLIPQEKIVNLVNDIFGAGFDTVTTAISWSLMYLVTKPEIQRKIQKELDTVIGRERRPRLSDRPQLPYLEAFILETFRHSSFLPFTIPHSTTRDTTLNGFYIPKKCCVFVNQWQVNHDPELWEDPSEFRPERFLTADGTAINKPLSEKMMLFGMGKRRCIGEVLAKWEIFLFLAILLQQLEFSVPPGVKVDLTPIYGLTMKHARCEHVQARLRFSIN

[2] = biological target: Cytochrome P450 2D6 (Homo sapiens, UniProt P10635); test: Inhibition of CYP2D6; assay type: ADME
Chain of Cytochrome P450 2D6 (P10635 whole entry): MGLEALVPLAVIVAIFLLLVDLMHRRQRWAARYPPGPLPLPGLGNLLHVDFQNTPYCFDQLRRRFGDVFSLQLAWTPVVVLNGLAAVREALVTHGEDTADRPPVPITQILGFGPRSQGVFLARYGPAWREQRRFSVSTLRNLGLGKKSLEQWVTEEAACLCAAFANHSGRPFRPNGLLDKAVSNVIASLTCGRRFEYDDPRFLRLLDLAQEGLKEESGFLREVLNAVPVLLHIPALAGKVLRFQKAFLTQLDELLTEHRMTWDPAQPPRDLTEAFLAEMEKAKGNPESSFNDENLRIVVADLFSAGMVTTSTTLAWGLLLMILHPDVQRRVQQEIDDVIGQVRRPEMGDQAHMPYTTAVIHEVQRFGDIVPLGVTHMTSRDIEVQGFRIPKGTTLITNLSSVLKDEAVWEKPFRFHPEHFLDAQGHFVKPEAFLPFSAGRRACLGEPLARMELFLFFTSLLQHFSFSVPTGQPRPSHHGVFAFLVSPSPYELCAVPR

[3] = Half life in human liver microsome; assay type: ADME; settings: liver microsomes
How it was run: (§2)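 Half-life in mouse or human liver microsomes, reported in min.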

[4] = biological target: T2, Cytochrome P450 2B6 (Homo sapiens, UniProt P20813); test: Inhibition of CYP2B6; assay type: ADME
T2 sequence (P20813 whole entry): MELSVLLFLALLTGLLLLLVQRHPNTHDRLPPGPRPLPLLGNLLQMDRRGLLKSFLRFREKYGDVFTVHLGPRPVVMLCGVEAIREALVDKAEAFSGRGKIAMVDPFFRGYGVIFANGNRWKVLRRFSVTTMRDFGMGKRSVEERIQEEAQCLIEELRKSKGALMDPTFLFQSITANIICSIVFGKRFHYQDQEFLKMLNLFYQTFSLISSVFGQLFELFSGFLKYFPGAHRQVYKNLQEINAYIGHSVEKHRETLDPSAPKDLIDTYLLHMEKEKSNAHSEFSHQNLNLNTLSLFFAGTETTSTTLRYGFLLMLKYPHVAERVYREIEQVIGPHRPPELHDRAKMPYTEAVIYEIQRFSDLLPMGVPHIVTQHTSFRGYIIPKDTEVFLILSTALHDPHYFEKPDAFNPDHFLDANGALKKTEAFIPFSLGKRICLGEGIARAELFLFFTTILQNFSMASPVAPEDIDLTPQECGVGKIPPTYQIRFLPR

[5] = biological target: T3, Melanin-concentrating hormone receptor 1 (Homo sapiens, UniProt Q99705); test: Displacement of [3H]4-(benzyloxy)-1-(1-(2-(pyrrolidin-1-yl)ethyl)-1H-indazol-5-yl)pyridin-2(1H)-one from MCH-1 receptor expressed in CHO-K1 cells; assay type: cell-based
T3 sequence (Q99705 whole entry): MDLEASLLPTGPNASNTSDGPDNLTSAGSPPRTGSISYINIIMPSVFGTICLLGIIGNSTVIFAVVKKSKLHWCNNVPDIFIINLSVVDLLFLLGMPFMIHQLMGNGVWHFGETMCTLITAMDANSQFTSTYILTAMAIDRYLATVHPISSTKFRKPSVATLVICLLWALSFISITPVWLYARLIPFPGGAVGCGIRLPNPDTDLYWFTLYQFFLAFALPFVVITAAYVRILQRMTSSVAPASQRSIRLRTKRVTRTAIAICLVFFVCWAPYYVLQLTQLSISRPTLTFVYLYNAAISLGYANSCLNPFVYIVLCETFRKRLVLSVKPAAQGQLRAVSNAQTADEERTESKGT
How it was run: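 Membranes from stable CHO-K1 cells expressing human MCH-1 receptor (8.92 µg protein) incubated 60 min at 25 °C with 1.4 nM tritiated indazolyl-pyridinone radioligand ± test compound in 50 mM Tris–HCl, pH 7.4. Nonspecific binding defined with 50 µM of a piperazinylpropyl urea ligand. Values are means of at least two determinations, each within 40% of the mean.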

[6] = biological target: Cytochrome P450 3A4 (Homo sapiens, UniProt P08684); test: Inhibition of CYP3A4; assay type: ADME
Chain of Cytochrome P450 3A4 (P08684 whole entry): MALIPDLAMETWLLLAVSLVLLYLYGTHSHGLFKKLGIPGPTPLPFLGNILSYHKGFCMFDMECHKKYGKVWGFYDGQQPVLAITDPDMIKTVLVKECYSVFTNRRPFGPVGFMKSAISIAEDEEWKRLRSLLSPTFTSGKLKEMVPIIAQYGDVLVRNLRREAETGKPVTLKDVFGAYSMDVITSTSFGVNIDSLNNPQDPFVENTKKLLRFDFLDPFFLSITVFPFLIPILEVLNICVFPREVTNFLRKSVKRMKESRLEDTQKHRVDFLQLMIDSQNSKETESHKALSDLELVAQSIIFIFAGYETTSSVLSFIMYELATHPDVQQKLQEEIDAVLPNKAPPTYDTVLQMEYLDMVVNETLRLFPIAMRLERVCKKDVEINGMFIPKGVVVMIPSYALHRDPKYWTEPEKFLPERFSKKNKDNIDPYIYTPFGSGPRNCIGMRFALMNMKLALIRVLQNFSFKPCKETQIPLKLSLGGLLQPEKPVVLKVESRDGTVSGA

[7] = Aqueous solubility of the compound in PBS buffer at pH 7.4 after 24 hrs; assay type: physicochemical
How it was run: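 Solubility measured in PBS at pH 7.4 after a 24 h equilibration period.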

[8] = Half life in mouse liver microsome; assay type: ADME; settings: liver microsomes; how it was run: as §2
[9] = biological target: Cytochrome P450 2C9 (Homo sapiens, UniProt P11712)
Chain of Cytochrome P450 2C9 (P11712 whole entry): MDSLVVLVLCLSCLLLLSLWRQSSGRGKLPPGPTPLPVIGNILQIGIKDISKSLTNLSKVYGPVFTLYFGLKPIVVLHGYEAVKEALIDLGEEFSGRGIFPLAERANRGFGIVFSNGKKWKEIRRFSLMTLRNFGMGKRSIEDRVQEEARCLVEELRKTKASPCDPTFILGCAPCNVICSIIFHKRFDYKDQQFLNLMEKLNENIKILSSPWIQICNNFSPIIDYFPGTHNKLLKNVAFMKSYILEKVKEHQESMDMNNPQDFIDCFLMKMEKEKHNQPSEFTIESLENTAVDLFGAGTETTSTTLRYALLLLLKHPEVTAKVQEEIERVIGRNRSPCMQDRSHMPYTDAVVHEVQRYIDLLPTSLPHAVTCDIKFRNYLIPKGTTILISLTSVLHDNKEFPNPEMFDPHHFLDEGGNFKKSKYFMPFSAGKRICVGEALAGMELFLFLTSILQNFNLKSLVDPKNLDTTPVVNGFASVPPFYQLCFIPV

[10] = Stability in human liver microsome assessed as compound remaining after 1 hr; assay type: ADME; settings: liver microsomes, read-out: Stability
How it was run: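 Human liver microsome incubation; percentage of parent remaining after 1 h.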

[11] = biological target: Cytochrome P450 2C19 (Homo sapiens, UniProt P33261)
Chain of Cytochrome P450 2C19 (P33261 whole entry): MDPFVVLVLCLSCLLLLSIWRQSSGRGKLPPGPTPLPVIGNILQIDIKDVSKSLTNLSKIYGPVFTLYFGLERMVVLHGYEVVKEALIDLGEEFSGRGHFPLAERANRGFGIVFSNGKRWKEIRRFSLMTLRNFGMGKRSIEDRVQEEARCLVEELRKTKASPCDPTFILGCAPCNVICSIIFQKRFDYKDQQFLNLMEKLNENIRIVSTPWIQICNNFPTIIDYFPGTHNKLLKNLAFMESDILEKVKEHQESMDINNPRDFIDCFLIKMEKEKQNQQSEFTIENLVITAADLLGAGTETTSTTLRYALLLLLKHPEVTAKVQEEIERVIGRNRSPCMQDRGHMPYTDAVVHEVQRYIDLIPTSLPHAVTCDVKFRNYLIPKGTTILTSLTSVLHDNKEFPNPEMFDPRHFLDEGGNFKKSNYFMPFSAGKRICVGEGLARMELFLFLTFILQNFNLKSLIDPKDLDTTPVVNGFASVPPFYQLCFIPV

[12] = Ratio of drug level in brain to plasma in DIO mouse at 30 mg/kg, po; settings: read-out: BPR
[13] = biological target: T4, CYP1A2 (Homo sapiens, UniProt P05177); test: as §1; assay type: ADME
T4 sequence (P05177 whole entry): T1 sequence (P05177 whole entry)

[14] = tested on: Mus musculus; test: Antiobesity activity in diet-induced obese mouse assessed as reduction in body weight at 60 mg/kg qd; assay type: functional; set-up: scale not given: the % may be the effect or the level left
[15] = Ionisation constant for the compound; assay type: physicochemical
[16] = Drug level in DIO mouse plasma at 30 mg/kg, po after 6 hrs; assay type: ADME, organism-based; set-up: dose 30 mg/kg, route oral
How it was run: (§3)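 DIO mice given 30 mg/kg orally. Plasma (ng/mL) and brain (ng/g) concentrations measured 6 h post dose; AUC determined from 0 to 6 h.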

[17] = tested on: Mus musculus; test: Antiobesity activity in diet-induced obese mouse assessed as reduction in body weight at 30 mg/kg bid; assay type: functional; set-up: scale not given: the % may be the effect or the level left
[18] = Drug level in DIO mouse brain at 30 mg/kg, po after 6 hrs; assay type: ADME, organism-based; set-up: dose 30 mg/kg, route oral; settings: read-out: Drug uptake; how it was run: as §3
[19] = Plasma protein binding in DIO mouse at 30 mg/kg, po; assay type: ADME, organism-based; set-up: dose 30 mg/kg, route oral; settings: read-out: PPB (converted)
How it was run: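 Mouse plasma protein binding determined by ultrafiltration.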

[20] = AUC (0 to 6 hrs) in DIO mouse at 30 mg/kg, po; assay type: ADME, organism-based; set-up: time < 6 hr, dose 30 mg/kg, route oral; settings: plasma; how it was run: as §3
[21] = tested on: Mus musculus; test: Antiobesity activity in diet-induced obese mouse assessed as reduction in body weight at 30 mg/kg qd; assay type: functional; set-up: scale not given: the % may be the effect or the level left
How it was run: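 Male C57BL/6J diet-induced obese mice dosed orally once daily, 30 mg/kg in 1% methylcellulose in water, for 5 days. Body weight tracked daily; % difference from vehicle control on Day 6. Adjusted means, n = 8–10, ANCOVA with Day 1 body weight as covariate, then Dunnett's test.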

[22] = biological target: T3, Melanin-concentrating hormone receptor 1; test: Antagonist activity at MCH-1 receptor; assay type: functional
How it was run: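 Functional antagonism read as Ca2+ mobilization in an Aequorin cell line expressing recombinant MCH-1 receptor, run by a contract lab.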

[23] = tested on: panel of 30 GPCRs and transporters (off-target); test: Inhibition of panel of 30 GPCRs and transporters at 1 uM
[24] = Ratio of drug level in brain to plasma in lean mouse at 10 mg/kg, po; settings: read-out: BPR

- IC50 [1]: > 10 µM
- IC50 [2]: > 10 µM
- half-life [3]: > 16.7 h
- IC50 [4]: > 10 µM
- Ki [5]: 0.0052 µM
- IC50 [6]: 24 µM
- solubility at 24 h [7]: 93 µM (≈ 37.2 µg/mL)
- half-life [8]: 1.05 h
SMILES: CN1CCc2c(n(C)c3cc(-n4ccc(OCc5ccccc5)cc4=O)ccc23)C1

- Ki [5]: 0.0084 µM
SMILES: CSc1ccc(-c2ccn(-c3ccc4c5c(n(C)c4c3)CNCC5)c(=O)c2)cc1

- Ki [5]: 0.0056 µM
SMILES: CN1CCc2c(n(C)c3cc(-n4ccc(-c5ccc(Cl)cc5)cc4=O)ccc23)C1

- Ki [5]: 0.0036 µM
SMILES: Cn1c2c(c3ccc(-n4ccc(OCc5ccccc5)cc4=O)cc31)CN(CCO)CC2

- Ki [5]: 0.011 µM
SMILES: Cn1c2c(c3ccc(-n4ccc(-c5ccc(Cl)cc5)cc4=O)cc31)CCNC2

- Ki [5]: 0.0026 µM
SMILES: COc1ccc(-c2ccn(-c3ccc4c5c(n(C)c4c3)CCNC5)c(=O)c2)cc1

- Ki [5]: 0.007 µM
SMILES: COc1cc(Cl)ccc1-c1ccn(-c2ccc3c4c(n(C)c3c2)CCNC4)c(=O)c1

- Ki [5]: 0.0024 µM
SMILES: CSc1ccc(-c2ccn(-c3ccc4c5c(n(C)c4c3)CCNC5)c(=O)c2)cc1

- Ki [5]: 0.708 µM
SMILES: CN1CCc2c(n(C)c3cc(-n4ccc(-c5ccc(F)cn5)cc4=O)ccc23)C1

- Ki [5]: 0.0076 µM
SMILES: CN1CCc2c(n(C)c3cc(-n4ccc(OCc5ccc(Cl)cc5)cc4=O)ccc23)C1

- Ki [5]: 0.014 µM
SMILES: CN1CCc2c(n(C)c3cc(-n4ccc(-c5ccc(Cl)cc5Cl)cc4=O)ccc23)C1

- Ki [5]: 0.025 µM
SMILES: CN1CCc2c(n(C)c3cc(-n4ccc(OCc5ccc(C(F)(F)F)cc5)cc4=O)ccc23)C1

- Ki [5]: 0.0072 µM
SMILES: Cn1c2c(c3ccc(-n4ccc(-c5ccc(Cl)cc5Cl)cc4=O)cc31)CNCC2

- IC50 [9]: > 10 µM
- IC50 [1]: > 10 µM
- IC50 [2]: > 10 µM
- remaining at 1 h [10]: 98.4%
- half-life [3]: 7.7 h
- IC50 [4]: > 10 µM
- Ki [5]: 0.0038 µM
- IC50 [11]: > 10 µM
- IC50 [6]: 68 µM
- solubility at 24 h [7]: 470 µM (≈ 181 µg/mL)
SMILES: Cn1c2c(c3ccc(-n4ccc(OCc5ccccc5)cc4=O)cc31)CNCC2

- Ki [5]: 0.0078 µM
SMILES: CN1CCc2c(c3ccc(-n4ccc(-c5ccc(F)cc5)cc4=O)cc3n2C)C1

- Ki [5]: 0.0076 µM
SMILES: COc1ccc(-c2ccn(-c3ccc4c5c(n(C)c4c3)CCNC5)c(=O)c2)c(C)c1

- Ki [5]: 0.168 µM
SMILES: CC(=O)N1CCc2c(c3ccc(-n4ccc(OCc5ccccc5)cc4=O)cc3n2C)C1

- Kp [12]: 0.72
- IC50 [13]: > 10 µM
- pKa [15]: 8.63
- concentration at 6 h [16]: 1950 ng/mL
- concentration at 6 h [18]: 1380 ng/mL
- fraction unbound [19]: 0.086
- AUC(0-t) at 6 h [20]: 14800 ng·h/mL
SMILES: O=c1cc(OCc2ccccc2)ccn1-c1ccc2c(cnn2CCN2CCCC2)c1
- Activity [14]: 2.8%
- Activity [17]: 6%

- Ki [5]: 0.014 µM
SMILES: COc1ccc(-c2ccn(-c3ccc4c5c(n(C)c4c3)CNCC5)c(=O)c2)cc1

- Ki [5]: 0.128 µM
SMILES: Cn1c2c(c3ccc(-n4ccc(-c5ccc(Cl)cn5)cc4=O)cc31)CCNC2

- Ki [5]: 0.0027 µM
SMILES: Cn1c2c(c3ccc(-n4ccc(-c5ccc(Cl)cc5)cc4=O)cc31)CNCC2

- Ki [5]: 0.014 µM
SMILES: COc1ccc(-c2ccn(-c3ccc4c5c(n(C)c4c3)CNCC5)c(=O)c2)c(C)c1

- Kp [12]: 0.51
- IC50 [1]: > 10 µM
- IC50 [2]: > 10 µM
- half-life [3]: 7.5 h
- IC50 [4]: > 10 µM
- Ki [5]: 0.0049 µM
- IC50 [22]: 0.0144 µM
- IC50 [6]: 12 µM
- solubility at 24 h [7]: > 500 µM
- pKa [15]: 8.81
- concentration at 6 h [16]: 8030 ng/mL
- concentration at 6 h [18]: 4010 ng/mL
- half-life [8]: 8.03 h
- fraction unbound [19]: 0.059
- AUC(0-t) at 6 h [20]: 41300 ng·h/mL
SMILES: Cn1c2c(c3ccc(-n4ccc(OCc5ccccc5)cc4=O)cc31)CCNC2
- Activity [21]: 9.1%

- Ki [5]: 0.0042 µM
SMILES: Cn1c2c(c3ccc(-n4ccc(OCc5ccc(Cl)cc5)cc4=O)cc31)CNCC2

- Ki [5]: 0.015 µM
SMILES: Cn1c2c(c3ccc(-n4ccc(-c5ccccc5)cc4=O)cc31)CNCC2

- Ki [5]: 0.011 µM
SMILES: Cn1c2c(c3ccc(-n4ccc(-c5ccc(C(F)(F)F)cc5)cc4=O)cc31)CCNC2

- Ki [5]: 0.017 µM
SMILES: COc1cc(Cl)ccc1-c1ccn(-c2ccc3c4c(n(C)c3c2)CNCC4)c(=O)c1

- Ki [5]: 0.0067 µM
SMILES: Cn1c2c(c3ccc(-n4ccc(OCc5ccc(C(F)(F)F)cc5)cc4=O)cc31)CNCC2

- Ki [5]: 0.0042 µM
SMILES: Cn1c2c(c3ccc(-n4ccc(-c5ccc(C(F)(F)F)cc5)cc4=O)cc31)CNCC2

- IC50 [1]: > 10 µM
- IC50 [2]: > 10 µM
- half-life [3]: 12.8 h
- IC50 [4]: > 10 µM
- Ki [5]: 0.0045 µM
- inhibition [23]: < 55%
- Kp [24]: 0.9
- IC50 [6]: 67 µM
- solubility at 24 h [7]: 110 µM (≈ 43.9 µg/mL)
- concentration at 6 h [16]: 5030 ng/mL
- half-life [8]: > 16.7 h
- fraction unbound [19]: 0.016
- AUC(0-t) at 6 h [20]: 27000 ng·h/mL
SMILES: CN1CCc2c(c3ccc(-n4ccc(OCc5ccccc5)cc4=O)cc3n2C)C1
- Activity [21]: 7.2%

Source: ChEMBL document CHEMBL1287681, “Tetrahydrocarboline analogs as MCH-1 antagonists” (Bioorg Med Chem Lett, 2010)
